Results as given in ChEMBL document CHEMBL4411337, “2-Aminothiazole Derivatives as Selective Allosteric Modulators of the Protein Kinase CK2. 1. Identification of an Allosteric Binding Site” (J Med Chem, 2019).
Each block holds one compound with its values, some of them ahead of it. Calls of active or inactive are those of the source. No cut-off for these calls is given here.

What was measured:
[1] = target: T1, Casein kinase II subunit alpha (Homo sapiens, UniProt P68400); test: Inhibition of recombinant human GST-tagged CK2alpha at 10 uM in presence of ATP by radiometric kinase assay relative to control
Procedure, shortened: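 Radiometric assay of CK2α with 100 μM ATP. Single-concentration percent inhibition at 10 μM relative to control. Values are the mean of ≥2 experiments.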
Target sequence in this assay (P68400 whole entry, looked up): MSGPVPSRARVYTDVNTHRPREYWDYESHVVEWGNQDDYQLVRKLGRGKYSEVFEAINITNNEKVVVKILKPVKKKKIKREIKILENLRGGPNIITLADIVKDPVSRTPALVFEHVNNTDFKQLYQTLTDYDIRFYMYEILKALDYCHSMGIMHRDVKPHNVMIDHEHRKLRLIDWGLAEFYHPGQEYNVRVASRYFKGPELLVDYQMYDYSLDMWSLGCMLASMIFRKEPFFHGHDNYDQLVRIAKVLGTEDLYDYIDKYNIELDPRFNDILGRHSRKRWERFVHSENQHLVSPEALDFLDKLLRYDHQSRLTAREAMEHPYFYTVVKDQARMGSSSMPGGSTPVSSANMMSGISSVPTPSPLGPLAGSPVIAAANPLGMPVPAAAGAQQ

[2] = target: Epidermal growth factor receptor (Homo sapiens) (UniProt P00533); test: Inhibition of EGFR (unknown origin) assessed as residual activity at 50 uM relative to control
Procedure, shortened: (§1)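 Selectivity profiling against a panel of 44 human kinases. For each kinase, ATP was set to that kinase's Km. Values are residual activity in duplicate assays.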

[3] = target: Ephrin type-A receptor 4 (Homo sapiens) (UniProt P54764); test: Inhibition of EPHA4 (unknown origin) assessed as residual activity at 50 uM relative to control; procedure, shortened: as §1
Chain of Ephrin type-A receptor 4 (Homo sapiens) (P54764 whole entry): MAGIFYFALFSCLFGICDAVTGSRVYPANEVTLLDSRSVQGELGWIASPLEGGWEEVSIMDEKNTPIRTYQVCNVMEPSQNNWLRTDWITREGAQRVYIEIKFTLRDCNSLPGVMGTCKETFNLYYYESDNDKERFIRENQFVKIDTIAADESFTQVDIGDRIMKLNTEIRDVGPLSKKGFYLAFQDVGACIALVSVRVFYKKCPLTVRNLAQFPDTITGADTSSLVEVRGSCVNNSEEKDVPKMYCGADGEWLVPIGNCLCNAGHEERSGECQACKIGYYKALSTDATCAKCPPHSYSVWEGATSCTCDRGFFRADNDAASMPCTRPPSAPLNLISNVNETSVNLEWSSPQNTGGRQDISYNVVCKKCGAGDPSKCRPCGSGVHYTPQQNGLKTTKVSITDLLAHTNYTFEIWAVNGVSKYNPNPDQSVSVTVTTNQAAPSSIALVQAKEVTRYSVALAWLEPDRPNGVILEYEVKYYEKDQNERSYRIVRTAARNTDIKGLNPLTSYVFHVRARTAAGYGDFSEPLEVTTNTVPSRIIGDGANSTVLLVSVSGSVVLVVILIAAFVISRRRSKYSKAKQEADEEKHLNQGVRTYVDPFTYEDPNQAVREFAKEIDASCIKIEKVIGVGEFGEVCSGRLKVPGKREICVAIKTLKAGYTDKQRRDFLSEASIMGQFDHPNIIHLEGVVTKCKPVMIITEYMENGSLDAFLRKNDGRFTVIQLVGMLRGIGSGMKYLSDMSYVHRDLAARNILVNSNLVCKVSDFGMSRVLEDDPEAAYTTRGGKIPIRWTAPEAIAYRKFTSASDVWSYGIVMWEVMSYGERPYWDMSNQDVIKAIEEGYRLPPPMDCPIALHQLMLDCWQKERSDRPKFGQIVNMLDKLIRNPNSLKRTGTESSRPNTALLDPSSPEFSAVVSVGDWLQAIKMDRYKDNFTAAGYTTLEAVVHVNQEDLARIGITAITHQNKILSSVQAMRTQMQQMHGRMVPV

[4] = target: Serine/threonine-protein kinase pim-1 (Homo sapiens) (UniProt P11309); test: Inhibition of PIM1 (unknown origin) assessed as residual activity at 50 uM relative to control; procedure, shortened: as §1
Chain of Serine/threonine-protein kinase pim-1 (Homo sapiens) (P11309 whole entry, looked up): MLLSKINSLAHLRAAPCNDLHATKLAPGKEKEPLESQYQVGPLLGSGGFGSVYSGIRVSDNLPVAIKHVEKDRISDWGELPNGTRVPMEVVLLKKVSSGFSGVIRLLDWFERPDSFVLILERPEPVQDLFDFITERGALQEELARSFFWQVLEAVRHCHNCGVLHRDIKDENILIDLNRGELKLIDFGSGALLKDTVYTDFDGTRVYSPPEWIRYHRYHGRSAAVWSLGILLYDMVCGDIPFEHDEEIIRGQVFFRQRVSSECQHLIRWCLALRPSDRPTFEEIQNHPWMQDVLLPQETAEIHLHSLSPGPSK

[5] = target: Muscle, skeletal receptor tyrosine-protein kinase (Homo sapiens) (UniProt O15146); test: Inhibition of MUSK (unknown origin) assessed as residual activity at 50 uM relative to control; procedure, shortened: as §1
[6] = target: Platelet-derived growth factor receptor alpha (Homo sapiens) (UniProt P16234); test: Inhibition of PDGFRalpha (unknown origin) assessed as residual activity at 50 uM relative to control; procedure, shortened: as §1
[7] = target: Glycogen synthase kinase-3 beta (Homo sapiens) (UniProt P49841); test: Inhibition of GSK3beta (unknown origin) assessed as residual activity at 50 uM relative to control; procedure, shortened: as §1
Chain of Glycogen synthase kinase-3 beta (Homo sapiens) (P49841 whole entry, looked up): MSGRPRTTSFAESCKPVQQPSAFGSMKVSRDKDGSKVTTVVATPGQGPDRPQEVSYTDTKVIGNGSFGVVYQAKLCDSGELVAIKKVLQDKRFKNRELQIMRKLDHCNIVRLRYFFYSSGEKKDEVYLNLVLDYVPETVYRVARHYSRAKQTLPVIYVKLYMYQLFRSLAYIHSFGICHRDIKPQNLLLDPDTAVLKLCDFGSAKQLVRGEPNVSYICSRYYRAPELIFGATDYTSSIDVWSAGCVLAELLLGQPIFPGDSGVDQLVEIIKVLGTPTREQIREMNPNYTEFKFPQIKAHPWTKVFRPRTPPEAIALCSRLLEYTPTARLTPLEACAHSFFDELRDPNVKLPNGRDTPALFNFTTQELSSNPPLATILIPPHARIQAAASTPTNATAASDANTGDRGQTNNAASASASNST

[8] = target: Homeodomain-interacting protein kinase 2 (Homo sapiens) (UniProt Q9H2X6); test: Inhibition of HIPK2 (unknown origin) assessed as residual activity at 50 uM relative to control; procedure, shortened: as §1
[9] = target: Protein kinase C alpha type (Homo sapiens) (UniProt P17252); test: Inhibition of PKCalpha (unknown origin) assessed as residual activity at 50 uM relative to control
Procedure, shortened: (§2)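 Profiling panel of 44 human kinases. ATP set to each kinase's Km. Run in duplicate; duplicates within 15–17% of each other.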

[10] = target: Mast/stem cell growth factor receptor Kit (Homo sapiens) (UniProt P10721); test: Inhibition of cKIT (unknown origin) assessed as residual activity at 50 uM relative to control; procedure, shortened: as §2
[11] = target: Cyclin-dependent kinase 1/cyclin B1 (Homo sapiens) (UniProt P06493+P14635); test: Inhibition of CDK1/cyclin B (unknown origin) assessed as residual activity at 50 uM relative to control; format: protein-complex assay; procedure, shortened: as §1
[12] = target: Serine/threonine-protein kinase Chk2 (Homo sapiens) (UniProt O96017); test: Inhibition of CHK2 (unknown origin) assessed as residual activity at 50 uM relative to control; procedure, shortened: as §1
[13] = target: Homeodomain-interacting protein kinase 3 (Homo sapiens) (UniProt Q9H422); test: Inhibition of HIPK3 (unknown origin) assessed as residual activity at 50 uM relative to control; procedure, shortened: as §1
[14] = target: Rho-associated protein kinase 1 (Homo sapiens) (UniProt Q13464); test: Inhibition of ROCK1 (unknown origin) assessed as residual activity at 50 uM relative to control; procedure, shortened: as §2
[15] = target: Cyclin-dependent kinase 2/cyclin E1 (Homo sapiens) (UniProt P24864+P24941); test: Inhibition of CDK2/cyclin E (unknown origin) assessed as residual activity at 50 uM relative to control; format: protein-complex assay; procedure, shortened: as §1
[16] = target: Dual specificity mitogen-activated protein kinase kinase 1 (Homo sapiens) (UniProt Q02750); test: Inhibition of MEK1 (unknown origin) assessed as residual activity at 50 uM relative to control; procedure, shortened: as §1
[17] = target: Tyrosine-protein kinase ABL1 (Homo sapiens) (UniProt P00519); test: Inhibition of ABL (unknown origin) assessed as residual activity at 50 uM relative to control; procedure, shortened: as §1
[18] = target: Tyrosine-protein kinase JAK2 (Homo sapiens) (UniProt O60674); test: Inhibition of JAK2 (unknown origin) assessed as residual activity at 50 uM relative to control; procedure, shortened: as §1
[19] = target: Casein kinase I isoform gamma-1 (Homo sapiens) (UniProt Q9HCP0); test: Inhibition of CK1gamma1 (unknown origin) assessed as residual activity at 50 uM relative to control; procedure, shortened: as §1
[20] = target: Activin receptor type-1 (Homo sapiens) (UniProt Q04771); test: Inhibition of ALK2 (unknown origin) assessed as residual activity at 50 uM relative to control; procedure, shortened: as §1
[21] = target: Dual specificity protein kinase CLK4 (Homo sapiens) (UniProt Q9HAZ1); test: Inhibition of CLK4 (unknown origin) assessed as residual activity at 50 uM relative to control; procedure, shortened: as §1
[22] = target: Myosin light chain kinase 2, skeletal/cardiac muscle (Homo sapiens) (UniProt Q9H1R3); test: Inhibition of MLCK2 (unknown origin) assessed as residual activity at 50 uM relative to control; procedure, shortened: as §1
Chain of Myosin light chain kinase 2, skeletal/cardiac muscle (Homo sapiens) (Q9H1R3 whole entry): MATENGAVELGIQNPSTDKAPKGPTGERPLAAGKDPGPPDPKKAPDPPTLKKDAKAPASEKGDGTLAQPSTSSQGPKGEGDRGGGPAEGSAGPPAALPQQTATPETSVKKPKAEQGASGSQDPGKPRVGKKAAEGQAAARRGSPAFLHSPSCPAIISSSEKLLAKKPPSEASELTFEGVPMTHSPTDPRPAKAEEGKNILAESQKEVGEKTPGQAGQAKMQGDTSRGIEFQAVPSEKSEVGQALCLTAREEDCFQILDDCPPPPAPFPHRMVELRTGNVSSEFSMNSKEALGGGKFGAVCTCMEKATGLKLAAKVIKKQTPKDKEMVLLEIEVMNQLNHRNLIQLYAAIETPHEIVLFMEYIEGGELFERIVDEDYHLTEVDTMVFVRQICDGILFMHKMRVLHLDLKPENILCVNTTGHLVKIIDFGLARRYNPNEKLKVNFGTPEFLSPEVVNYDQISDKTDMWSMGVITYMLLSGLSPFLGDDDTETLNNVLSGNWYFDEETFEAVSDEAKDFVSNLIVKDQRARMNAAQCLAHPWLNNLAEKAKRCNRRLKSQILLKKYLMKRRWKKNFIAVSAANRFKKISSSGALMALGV

[23] = target: Serine/threonine-protein kinase haspin (Homo sapiens) (UniProt Q8TF76); test: Inhibition of haspin (unknown origin) assessed as residual activity at 50 uM relative to control; procedure, shortened: as §2
[24] = target: Dual specificity protein kinase CLK2 (Homo sapiens) (UniProt P49760); test: Inhibition of CLK2 (unknown origin) assessed as residual activity at 50 uM relative to control; procedure, shortened: as §1
[25] = target: Serine/threonine-protein kinase TBK1 (Homo sapiens) (UniProt Q9UHD2); test: Inhibition of TBK1 (unknown origin) assessed as residual activity at 50 uM relative to control; procedure, shortened: as §2
[26] = target: Dual specificity tyrosine-phosphorylation-regulated kinase 1A (Homo sapiens) (UniProt Q13627); test: Inhibition of DYRK1A (unknown origin) assessed as residual activity at 50 uM relative to control; procedure, shortened: as §1
[27] = target: Dual specificity protein kinase CLK1 (Homo sapiens) (UniProt P49759); test: Inhibition of CLK1 (unknown origin) assessed as residual activity at 50 uM relative to control; procedure, shortened: as §1
[28] = target: Dual specificity protein kinase CLK3 (Homo sapiens) (UniProt P49761); test: Inhibition of CLK3 (unknown origin) assessed as residual activity at 50 uM relative to control; procedure, shortened: as §1
[29] = target: Receptor-interacting serine/threonine-protein kinase 2 (Homo sapiens) (UniProt O43353); test: Inhibition of RIPK2 (unknown origin) assessed as residual activity at 50 uM relative to control; procedure, shortened: as §2
Chain of Receptor-interacting serine/threonine-protein kinase 2 (Homo sapiens) (O43353 whole entry): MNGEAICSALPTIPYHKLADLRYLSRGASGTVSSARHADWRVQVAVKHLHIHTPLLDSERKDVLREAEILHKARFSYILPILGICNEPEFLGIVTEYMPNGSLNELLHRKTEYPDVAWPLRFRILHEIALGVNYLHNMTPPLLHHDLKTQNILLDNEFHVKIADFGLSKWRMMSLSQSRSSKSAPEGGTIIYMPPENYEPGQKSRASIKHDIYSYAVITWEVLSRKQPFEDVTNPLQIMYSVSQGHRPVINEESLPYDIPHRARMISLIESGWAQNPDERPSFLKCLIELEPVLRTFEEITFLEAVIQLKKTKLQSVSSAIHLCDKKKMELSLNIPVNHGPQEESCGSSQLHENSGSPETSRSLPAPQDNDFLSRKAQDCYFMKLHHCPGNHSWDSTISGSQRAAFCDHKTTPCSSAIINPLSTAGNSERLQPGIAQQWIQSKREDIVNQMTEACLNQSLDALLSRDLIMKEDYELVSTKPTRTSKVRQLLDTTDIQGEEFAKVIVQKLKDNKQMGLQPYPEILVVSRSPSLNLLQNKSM

[30] = target: MAP kinase-interacting serine/threonine-protein kinase 1 (Homo sapiens) (UniProt Q9BUB5); test: Inhibition of MNK1 (unknown origin) assessed as residual activity at 50 uM relative to control; procedure, shortened: as §1
[31] = target: Death-associated protein kinase 3 (Homo sapiens) (UniProt O43293); test: Inhibition of DAPK3 (unknown origin) assessed as residual activity at 50 uM relative to control; procedure, shortened: as §1
Chain of Death-associated protein kinase 3 (Homo sapiens) (O43293 whole entry, looked up): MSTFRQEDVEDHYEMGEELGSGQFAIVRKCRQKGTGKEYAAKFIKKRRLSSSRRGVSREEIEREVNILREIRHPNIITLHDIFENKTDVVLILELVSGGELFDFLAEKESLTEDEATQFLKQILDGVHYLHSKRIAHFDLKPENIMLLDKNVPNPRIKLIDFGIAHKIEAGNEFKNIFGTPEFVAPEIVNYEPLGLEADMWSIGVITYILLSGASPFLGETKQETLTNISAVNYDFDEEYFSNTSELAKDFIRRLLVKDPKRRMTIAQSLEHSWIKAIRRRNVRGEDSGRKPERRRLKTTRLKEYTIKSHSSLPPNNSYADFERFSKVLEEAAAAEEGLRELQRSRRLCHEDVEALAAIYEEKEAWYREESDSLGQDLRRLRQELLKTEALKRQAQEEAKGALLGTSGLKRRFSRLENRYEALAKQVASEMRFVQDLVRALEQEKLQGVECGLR

[32] = Solubility of the compound in water; format: physicochemical; settings: buffer
[33] = target: T1, Casein kinase II subunit alpha; test: Inhibition of recombinant human GST-tagged CK2alpha in presence of ATP by radiometric kinase assay
Target sequence in this assay (P68400 whole entry): as the sequence (P68400 whole entry, looked up) above

[34] = target: Casein kinase II alpha/beta (Homo sapiens) (UniProt P67870+P68400); test: Inhibition of recombinant human GST-tagged CK2alpha2/CK2beta2 at 15 uM in presence of ATP by radiometric kinase assay; format: protein-complex assay
Chain of Casein kinase II alpha/beta (Homo sapiens) (P67870 2-215 limits assumed): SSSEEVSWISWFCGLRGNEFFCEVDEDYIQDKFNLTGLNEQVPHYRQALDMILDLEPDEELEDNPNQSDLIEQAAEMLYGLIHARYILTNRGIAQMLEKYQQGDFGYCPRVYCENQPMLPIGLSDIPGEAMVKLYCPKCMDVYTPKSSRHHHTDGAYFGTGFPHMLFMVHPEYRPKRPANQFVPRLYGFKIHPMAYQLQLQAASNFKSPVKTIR
Chain of Casein kinase II alpha/beta (Homo sapiens) (P68400 whole entry partner): as the sequence (P68400 whole entry, looked up) above

[35] = target: T1, Casein kinase II subunit alpha; test: Inhibition of recombinant human GST-tagged CK2alpha at 15 uM in presence of varying ATP levels by radiometric kinase assay
Target sequence in this assay (P68400 whole entry, looked up): as above

[36] = target: T1, Casein kinase II subunit alpha; test: Inhibition of recombinant human GST-tagged CK2alpha at 15 uM in presence of varying substrate levels by radiometric kinase assay
Target sequence in this assay (P68400 whole entry, looked up): as above

[37] = target: T1, Casein kinase II subunit alpha; test: Mixed-type inhibition of recombinant human GST-tagged CK2alpha in presence of ATP by Lineweaver-Burk plot analysis
Target sequence in this assay (P68400 whole entry): as the sequence (P68400 whole entry, looked up) above

[38] = target: T1, Casein kinase II subunit alpha; test: Non-ATP competitive binding affinity to GST-tagged CK2alpha (unknown origin) assessed as melting temperature at 50 uM by temperature-dependent circular dichroism (reference value: […] degC)
Target sequence in this assay (P68400 whole entry, looked up): as above

[39] = target: T1, Casein kinase II subunit alpha; test: Binding affinity to CK2alpha (unknown origin) at 500 uM in presence of kinase inhibitor CX-4945 by STD-based NMR spectroscopy
Procedure, shortened: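 STD NMR at 600 MHz and 293 K in PBS pH 7.3 with 10 mM NaCl, 2 mM MgCl2 and 10% D2O. […] On-resonance protein saturation was at 0.6 ppm for 2 s. STD factors were normalized so the highest STD factor is 100%.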
Target sequence in this assay (P68400 whole entry, looked up): as above

[40] = target: T1, Casein kinase II subunit alpha; test: Competitive binding affinity to CK2alpha (1 to 335 residues) (unknown origin) at 10 uM in presence of IP6 by nESI-MS analysis
Procedure, shortened: (§3)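 Native nESI-MS of CK2α residues 1–335 (10 μM) after buffer exchange into 0.50 M ammonium acetate pH 8.5 with 5% (v/v) DMSO. […] Capillary was 1.6–2.0 kV, cone 30–90 V, collision 10 V, source 20 °C; CsI calibration. Ligand binding was read from the charge-state spectra.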
Target sequence in this assay (P68400 whole entry, looked up): as above

[41] = target: T1, Casein kinase II subunit alpha; test: Competitive binding affinity to CK2alpha (1 to 335 residues) (unknown origin) at 10 uM by native mass spectrometry; procedure, shortened: as §3
[42] = target: T1, Casein kinase II subunit alpha; test: Competitive binding affinity to CK2alpha (1 to 335 residues) (unknown origin) at 10 uM in presence of IP6 by native mass spectrometry; procedure, shortened: as §3
[43] = target: T1, Casein kinase II subunit alpha; test: Competitive binding affinity to CK2alpha (1 to 335 residues) (unknown origin) at 10 uM in presence of IP6 by nESI-MS analysis

- inhibition [1]: 27%
Compound: O=[N+]([O-])c1cccc(-c2csc(Nc3ccccc3)n2)c1

- inhibition [1]: 9%
Compound: COC(=O)c1ccc(Nc2nc(-c3cccc([N+](=O)[O-])c3)cs2)cc1

- IC50 [33]: 27.7 µM
- inhibition [34]: Active
- inhibition [35]: Active
- inhibition [36]: Active
Compound: O=C(O)c1cccc(Nc2nc(-c3cccc([N+](=O)[O-])c3)cs2)c1

Further lines, the compound ahead of its results:

Compound: O=C(O)c1ccc(Nc2nc(-c3cccc(Br)c3)cs2)cc1
- Activity [2]: 106%
- Activity [3]: 27%
- Activity [4]: 57%
- Activity [5]: 90%
- Activity [6]: 102%
- Activity [7]: 29%
- Activity [8]: 57%
- Activity [9]: 92%
- Activity [10]: 116%
- Activity [11]: 78%
- Activity [12]: 72%
- Activity [13]: 82%
- Activity [14]: 107%
- Activity [15]: 107%
- Activity [16]: 95%
- Activity [17]: 69%
- Activity [18]: 98%
- Activity [19]: 31%
- Activity [20]: 34%
- Activity [21]: 39%
- Activity [22]: 39%
- Activity [23]: 55%
- Activity [24]: 67%
- Activity [25]: 75%
- Activity [26]: 79%
- Activity [27]: 80%
- Activity [28]: 86%
- Activity [29]: 86%
- Activity [30]: 101%
- Activity [31]: 104%

Compound: O=C(O)c1ccc(Nc2nccs2)cc1
- inhibition [1]: 0%

Compound: O=C(O)c1ccc(Nc2nc(-c3ccccn3)cs2)cc1
- solubility [32]: Soluble

Compound: O=C(O)c1ccc(Nc2nc(-c3ccccc3)cs2)cc1
- IC50 [33]: 9 µM
- Ki [37]: 1.1 µM
- Tm [38]: 50.3 °C
- solubility [32]: Soluble
- Activity [39]: Active
- Activity [40]: Active
- Activity [41]: Active
- Activity [42]: inactive
- Activity [43]: Active
